According to article PMC8802302 (Journal of Medicinal Chemistry, 2021):

What was measured:
DRAK1 (DRAK1-NLuc) = molecular target: T1, DRAK1 (DRAK1-NLuc) (Homo sapiens, UniProt Q9UEE5); test: NanoBRET cellular target engagement assay; type: cell-based
T1 sequence (Q9UEE5 1-414): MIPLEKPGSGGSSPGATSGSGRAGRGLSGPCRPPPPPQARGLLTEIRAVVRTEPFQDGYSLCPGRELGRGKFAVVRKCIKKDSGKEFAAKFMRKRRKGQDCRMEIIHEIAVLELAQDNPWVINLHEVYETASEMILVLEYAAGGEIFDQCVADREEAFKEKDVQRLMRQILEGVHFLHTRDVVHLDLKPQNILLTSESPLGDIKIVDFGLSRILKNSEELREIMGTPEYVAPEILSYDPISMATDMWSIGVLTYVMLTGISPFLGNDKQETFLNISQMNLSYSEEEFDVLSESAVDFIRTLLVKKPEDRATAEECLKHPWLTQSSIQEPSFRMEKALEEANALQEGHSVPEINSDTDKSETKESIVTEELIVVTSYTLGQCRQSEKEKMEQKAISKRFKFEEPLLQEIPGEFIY

[1] = tested on: 403 wild-type (WT) human kinases; test: DiscoverX scanMAX kinome-wide selectivity screen; type: binding; conditions: 403 WT human kinases; for no. kinases with PoC < 10: DiscoverX scanMAX, 1 μM; for S10 (1 μM): Percentage of screened kinases with PoC values < 10 at 1 μM
16-member kinase panel = test: Eurofins custom enzymatic kinase panel, count of kinases inhibited; type: biochemical; conditions: 16-member Eurofins panel, 1 μM
Outline: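 Radiometric kinase assays were run with ATP at Km. Each test compound was tested at a single concentration of 1 μM, in duplicate, against each panel kinase, with results as percent of control. The count is the number of kinases at ≤ 10 PoC, i.e. inhibited ≥ 90%.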

JAK2 = JAK2 (Homo sapiens, UniProt O60674); test: Eurofins kinase enzymatic radiometric assay; type: biochemical
Outline: (§1)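 Radiometric kinase activity assay with ATP at the Km for each kinase. Test compounds were run as 9-point dose–response curves in duplicate to give IC50.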

ULK2 = molecular target: T2, ULK2 (Homo sapiens, UniProt Q8IYT8); test: Eurofins kinase enzymatic radiometric assay; type: biochemical
T2 sequence (Q8IYT8 1-1036): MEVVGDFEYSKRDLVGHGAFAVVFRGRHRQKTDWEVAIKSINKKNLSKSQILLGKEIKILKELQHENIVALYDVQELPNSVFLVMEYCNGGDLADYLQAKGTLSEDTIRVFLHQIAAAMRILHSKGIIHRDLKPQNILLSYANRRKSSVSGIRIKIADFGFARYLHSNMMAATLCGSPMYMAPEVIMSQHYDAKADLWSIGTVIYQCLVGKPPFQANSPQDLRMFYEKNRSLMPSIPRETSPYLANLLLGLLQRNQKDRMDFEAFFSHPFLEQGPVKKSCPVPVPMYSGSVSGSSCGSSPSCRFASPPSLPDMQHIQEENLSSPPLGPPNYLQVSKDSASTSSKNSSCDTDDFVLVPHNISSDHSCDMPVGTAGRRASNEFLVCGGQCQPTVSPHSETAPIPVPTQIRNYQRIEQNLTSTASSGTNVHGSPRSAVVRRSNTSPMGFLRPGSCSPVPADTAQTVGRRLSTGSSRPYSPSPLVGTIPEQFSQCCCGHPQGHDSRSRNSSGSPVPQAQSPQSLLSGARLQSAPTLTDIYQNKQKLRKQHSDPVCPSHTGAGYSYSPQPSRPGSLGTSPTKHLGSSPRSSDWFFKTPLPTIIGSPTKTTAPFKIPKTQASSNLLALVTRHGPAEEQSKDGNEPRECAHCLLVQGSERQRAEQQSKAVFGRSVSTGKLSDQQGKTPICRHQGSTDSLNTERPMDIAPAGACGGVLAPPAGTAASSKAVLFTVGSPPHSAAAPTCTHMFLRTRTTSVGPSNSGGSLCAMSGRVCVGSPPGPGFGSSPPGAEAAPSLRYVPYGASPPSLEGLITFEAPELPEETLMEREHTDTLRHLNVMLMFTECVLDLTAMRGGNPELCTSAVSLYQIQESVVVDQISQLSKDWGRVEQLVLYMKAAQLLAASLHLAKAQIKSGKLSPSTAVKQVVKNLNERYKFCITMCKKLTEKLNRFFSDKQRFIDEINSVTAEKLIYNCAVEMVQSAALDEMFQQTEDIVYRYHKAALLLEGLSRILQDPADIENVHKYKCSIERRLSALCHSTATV
Outline: as §1

DRAK2 = molecular target: T3, DRAK2 (Homo sapiens, UniProt O94768); test: Eurofins kinase enzymatic radiometric assay; type: biochemical
T3 sequence (O94768 1-372): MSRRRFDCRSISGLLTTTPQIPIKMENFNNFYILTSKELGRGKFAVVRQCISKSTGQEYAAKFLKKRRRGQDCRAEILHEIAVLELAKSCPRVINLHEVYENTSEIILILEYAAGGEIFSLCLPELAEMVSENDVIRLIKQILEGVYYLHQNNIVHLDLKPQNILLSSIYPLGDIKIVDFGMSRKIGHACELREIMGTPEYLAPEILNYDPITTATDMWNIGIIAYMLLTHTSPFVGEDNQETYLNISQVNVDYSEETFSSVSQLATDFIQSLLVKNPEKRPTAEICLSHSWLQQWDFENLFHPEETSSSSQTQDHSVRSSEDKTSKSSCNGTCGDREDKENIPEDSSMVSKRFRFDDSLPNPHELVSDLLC
Outline: as §1

Sequence of JAK2 (O60674 whole entry): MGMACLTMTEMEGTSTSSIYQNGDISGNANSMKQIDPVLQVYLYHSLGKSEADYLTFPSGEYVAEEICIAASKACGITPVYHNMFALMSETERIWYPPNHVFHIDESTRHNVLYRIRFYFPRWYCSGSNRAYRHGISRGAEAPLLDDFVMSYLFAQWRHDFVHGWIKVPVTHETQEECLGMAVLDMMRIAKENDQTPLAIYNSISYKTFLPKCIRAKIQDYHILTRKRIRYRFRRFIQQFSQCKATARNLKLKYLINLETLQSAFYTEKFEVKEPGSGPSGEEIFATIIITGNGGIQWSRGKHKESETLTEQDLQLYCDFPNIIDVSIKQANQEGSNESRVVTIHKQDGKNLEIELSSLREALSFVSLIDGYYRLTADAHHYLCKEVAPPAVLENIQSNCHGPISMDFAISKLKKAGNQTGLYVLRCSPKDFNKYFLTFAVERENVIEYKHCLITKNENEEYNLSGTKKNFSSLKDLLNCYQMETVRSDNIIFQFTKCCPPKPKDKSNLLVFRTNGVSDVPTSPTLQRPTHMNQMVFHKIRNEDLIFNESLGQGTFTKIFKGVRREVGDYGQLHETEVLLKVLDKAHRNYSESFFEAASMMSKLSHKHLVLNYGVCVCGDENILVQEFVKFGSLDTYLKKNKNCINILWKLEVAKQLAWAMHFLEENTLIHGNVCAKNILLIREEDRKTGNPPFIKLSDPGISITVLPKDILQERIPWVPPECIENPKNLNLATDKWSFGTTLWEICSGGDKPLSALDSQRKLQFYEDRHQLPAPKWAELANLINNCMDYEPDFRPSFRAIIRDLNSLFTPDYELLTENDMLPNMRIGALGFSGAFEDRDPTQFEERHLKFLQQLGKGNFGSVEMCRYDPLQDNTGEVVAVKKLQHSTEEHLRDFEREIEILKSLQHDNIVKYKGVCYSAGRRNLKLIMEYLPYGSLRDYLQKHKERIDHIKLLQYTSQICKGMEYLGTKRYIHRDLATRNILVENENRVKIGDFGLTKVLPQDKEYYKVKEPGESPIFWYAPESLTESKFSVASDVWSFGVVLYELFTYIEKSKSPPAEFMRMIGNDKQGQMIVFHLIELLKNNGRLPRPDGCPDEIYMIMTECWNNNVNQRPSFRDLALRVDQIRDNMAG

Structure (SMILES)	fold loss in potency, enzymatic versus NanoBRET, DRAK1 (DRAK1 (DRAK1-NLuc))	no. kinases with PoC < 10 [1]	S10 (1 μM) [1]	no. kinases ≤ 10 PoC in enzyme panel (16-member kinase panel)	IC50 (JAK2)	DRAK1 NanoBRET IC50 (DRAK1 (DRAK1-NLuc); HEK293, 0.5 μM tracer K-9, n = 1 where no error, SEM n = 3)	IC50 (ULK2)	IC50 (DRAK2)
O=C(NCCCNc1ccnc(Nc2cccc(NC(=O)N3CCCC3)c2)n1)C1CCC1 [Compound 17, N-(3-((4-((3-(Cyclobutanecarboxamido)propyl)amino)pyrimidin-2-yl)amino)phenyl)pyrrolidine-1-carboxamide]	< 10 fold	3	0.007	0	> 10000 nM			
Cc1nn(CC(F)(F)F)cc1Nc1ncc(C2CC2)c(NCCCNC(=O)C2CCC2)n1 [Compound 4, N-(3-((5-Cyclopropyl-2-((3-methyl-1-(2,2,2-trifluoroethyl)-1H-pyrazol-4-yl)amino)pyrimidin-4-yl)amino)propyl)cyclobutanecarboxamide]	< 10 fold	11	0.027	1		submicromolar	1740 nM	62 nM
